The list is not random: actives were taken first. Their share in the collection is about 3.1%.
miR-122 sensor = miR-122 inhibition in Huh7 cells; Huh7 miR-122 Renilla luciferase sensor, 48 h; neutral wells = 0, positive control = 100; activation (reporter increase), % at 12.5 µM; 0.3% of 340,000 active;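 active means mean replicate activation score at least 90 and every replicate individually at or above 90; inconclusive means only one of the two criteria met; inactive means neither criterion met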;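 further: higher luciferase means less miR-122 activity so hits act as miR-122 inhibitors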
DENV2 CPE = protects cells from dengue virus 2 cytopathic effect. DENV2-infected cells, cytopathic effect rescue, plate reader. CPE inhibition, % at 9.99 µM. 1.7% of 350,000 active. AID 651640; in the data active means CPE inhibition above about 20%, passing the limit was not always enough; inconclusive means no clear call, values can overlap the other calls; tested in BHK-21 cells;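 further: 0% = median of neutral control wells and 100% = median of positive control wells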
E-sel inducer = E-selectin induction on HUVECs. activation, % at 7.58 µM. P16581. HUVEC E-selectin immunofluorescence imaging; normalized: neutral wells 0, TNF-alpha wells 100. 0.37% of 260,000 active;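 active means mean E-selectin-positive cell signal at least 10% of the positive control, reached in at least 60% of replicates, without over 20% cell loss; inconclusive means no rule given, readout overlaps actives, possibly toxicity-flagged; inactive means the rest, including those meeting only one limit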
Target sequence (P16581 whole entry, looked up): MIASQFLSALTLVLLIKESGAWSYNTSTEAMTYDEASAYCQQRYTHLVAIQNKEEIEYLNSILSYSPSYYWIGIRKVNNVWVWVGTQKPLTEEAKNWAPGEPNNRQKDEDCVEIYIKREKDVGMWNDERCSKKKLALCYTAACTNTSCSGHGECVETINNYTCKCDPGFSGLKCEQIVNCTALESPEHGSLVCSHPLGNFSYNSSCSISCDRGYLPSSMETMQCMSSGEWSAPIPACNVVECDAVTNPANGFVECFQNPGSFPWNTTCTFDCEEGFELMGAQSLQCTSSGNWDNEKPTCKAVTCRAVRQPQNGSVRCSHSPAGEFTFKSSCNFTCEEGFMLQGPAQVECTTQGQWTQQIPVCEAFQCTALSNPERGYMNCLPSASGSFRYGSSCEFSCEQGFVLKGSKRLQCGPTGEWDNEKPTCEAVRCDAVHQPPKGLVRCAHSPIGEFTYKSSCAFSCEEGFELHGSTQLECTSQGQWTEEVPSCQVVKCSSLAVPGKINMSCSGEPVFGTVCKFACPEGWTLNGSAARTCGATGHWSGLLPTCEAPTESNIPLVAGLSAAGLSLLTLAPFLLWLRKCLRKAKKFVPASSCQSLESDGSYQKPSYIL
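System: HUVEC, human umbilical vein endothelial cells; quantity: 3,000 cells/well; buffer or medium: EGM-2 medium, gelatin-coated wells; dosing: single-point compound dose; detection: immunofluorescence imaging; evaluation: % PE-positive cells; benchmarks: TNF-alpha, DMSO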
rRNA inh HTS = inhibits bacterial ribosomal RNA function over humanized ribosomes | AID 720706 | E. coli WT GFP vs humanized-ribosome RFP mutants, fluorescence, 24 h; stronger effect = lower value; DMSO median 0, no signal -100 | 1.6% of 350,000 active | GFP signal change (wild-type ribosome), % (no concentration beside the values);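 active means significant combined selectivity score with lowered wild-type GFP, culture density cut under 30%, mutant RFP and density less affected; inactive means any of these conditions unmet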
Cneo AK release = causes C. neoformans cell lysis. lysis activity, % at 15 µM. 0.2% of 360,000 active. adenylate kinase release luminescence, 4 h; normalised: neutral wells 0, clomiphene wells 100;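 active means mean lysis activity across replicates of at least 80%, whatever share of replicates individually reach that level; inactive means mean lysis activity below 80%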
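Signal: Adenylate kinase release luminescence | Assay system: Log-phase Cryptococcus neoformans yeast cells | Input: Cells at 5 × 10^6 per mL | Buffer or medium: Fresh YPD growth medium | Compound: Single dose | Schedule: Static 4 h at 37 °C with compound, 1 h detection | Controls: Clomiphene | Read-out: Luminescence rise reflecting yeast cell lysis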
* = called active by the depositor; ? = inconclusive; · = no result shown; ! = not active in a repeat; [ ] = dose if it differs, or a comment.

SMILES	miR-122 sensor	DENV2 CPE	E-sel inducer	rRNA inh HTS	Cneo AK release
CCN1[C@@H]2c3ccc(-c4ccccc4)c(=O)n3C[C@@H]2[C@@H](CO)[C@@H]1C(=O)NCc1ccccc1	2.0[16.7 µM]	-2.8	0.4	-3.5	-1.7
N#Cc1cccc(C#N)c1Oc1ccc(S(=O)(=O)Nc2ccc(Cl)cc2)cc1	·	-2.4	0.0	-38.2*	·
O=C(Nc1cccc(Cl)c1)c1csc([C@@H]2C[C@H](O)[C@@H](CO)O2)n1	6.1	36.0*	0.0	-1.8	-1.1
O=C(NCC1CC1)[C@@H]1N[C@@H]2c3ccc(C4=CCCCC4)c(=O)n3C[C@@H]2[C@H]1CO	·	0.5	-0.1	-3.6	-1.4
C[C@@H]1CN([C@@H](C)CO)C(=O)Cc2cc(NS(=O)(=O)c3ccccc3)ccc2O[C@@H]1CN(C)Cc1ccc(Oc2ccccc2)cc1	-0.7[16.7 µM]	25.0*	1.4	-0.3	55.3
CC(C)NC(=O)N(C)C[C@@H]1Oc2c(NC(=O)Nc3ccc4c(c3)OCO4)cccc2C(=O)N([C@@H](C)CO)C[C@@H]1C	-3.6[16.7 µM]	-5.5	-0.3	-2.6	-6.6
Cn1ncc(Br)c1C(=O)NC12CC3CC(CC(C3)C1)C2	·	-0.2	0.1	-29.9*	·
COC(=O)c1ccc(CN2CC(=O)N3[C@H](CO)[C@@H](c4ccc(-c5ccccc5)cc4)[C@H]3C2)cc1	·	·	·	1.3	·
C[C@H](CO)N1C[C@H](C)[C@@H](CN(C)Cc2ccncc2)Oc2c(NS(C)(=O)=O)cccc2C1=O	21.2[16.7 µM]	5.2	9.4	1.4	4.5
Cc1ccc(C2CC(c3cccs3)=NN2S(=O)(=O)c2ccc(C)cc2)cc1 (centres undefined)	98.1*	-10.5	-1.8	-2.2	4.9
COC(=O)c1cc(-c2c(-c3cc(OC)c(OC)c(OC)c3)noc2C)cc([N+](=O)[O-])c1	-0.4	20.6*	-0.1	-12.9	-0.7
CCCC(=O)Nc1ccc2c(c1)C(=O)N(C)C[C@@H](OC)[C@H](C)CN(C(=O)C1CCCC1)[C@@H](C)CO2	·	-7.1	-0.2	2.5	-1.8
CC(C)CC#Cc1cnc2c(c1)C(=O)N([C@H](C)CO)C[C@@H](C)[C@H](CN(C)C(=O)CN1CCOCC1)O2	-7.6[16.7 µM]	-5.8	0.4	2.4	-1.2
NC(=O)CC[C@H](NC(=O)[C@H](Cc1ccccc1)n1c(=O)[nH]c2ccccc2c1=O)C(=O)N1CCC[C@H]1C(=O)O	-2.5	66.3*	·	4.7	-1.4
C/C(=N\NC(=O)c1nnn(-c2nonc2N)c1-c1ccccc1)c1cccnc1	5.3	96.4*	·	18.1	-0.8
COc1ccc2c3c([nH]c2c1)[C@H](CO)N(C(=O)Nc1ccc(F)cc1)CC31CN(Cc2cc(-c3ccccc3)on2)C1	·	50.2*	1.7	-3.3	·
O=C(Cc1ccccc1)NC(NC(=O)Cc1ccccc1)c1cccc([N+](=O)[O-])c1	·	0.1	·	4.3	·
CNC[C@H]1OCCCC[C@@H](C)Oc2ccc(NC(=O)c3ccccc3)cc2C(=O)N([C@@H](C)CO)C[C@@H]1C	2.9[16.7 µM]	·	-0.1	3.0	·
C/C=C/c1ccc([C@H]2[C@@H](CO)N(CC3CCOCC3)C23CN(C(=O)COC)C3)cc1	·	2.9	-0.2	9.8	·
COc1ccc(NC(=O)N(C)C[C@H]2Oc3ccc(NC(=O)CCCCCC(=O)Nc4ccccc4N)cc3CC(=O)N([C@@H](C)CO)C[C@H]2C)cc1	-4.0[16.7 µM]	9.4	31.9*	0.4	-3.6
COc1ccc(C2C(C(=O)c3cccs3)=C(O)C(=O)N2c2cccc(C)n2)cc1OC (centres undefined)	·	2.9	·	·	·
COc1ccc(S(=O)(=O)N(C)C[C@H]2Oc3ccc(NS(=O)(=O)c4ccc(F)cc4)cc3CC(=O)N([C@@H](C)CO)C[C@@H]2C)cc1	-7.7[16.7 µM]	76.7*	0.3	-3.7	·
O=C(CNCc1cccc2ccccc12)Nc1ccccc1[N+](=O)[O-]	·	-5.0	4.6	-30.6*	·
CCn1c(CCc2ccccc2)nc2ccccc21	0.4	-6.0	-0.1	-23.3*	-2.0
C[C@H]1CN([C@@H](C)CO)C(=O)c2cc(NC(=O)Cn3cnnn3)ccc2O[C@H]1CN(C)Cc1ccc(C(=O)Nc2ccccc2N)cc1	-11.0[16.7 µM]	43.3*	0.0	-1.4	3.1
SMILES	miR-122 sensor	DENV2 CPE	E-sel inducer	rRNA inh HTS	Cneo AK release
C[C@H](CO)N1C[C@H](C)[C@H](CN(C)Cc2ccc(-c3ccccc3)cc2)Oc2c(NC(=O)c3ccncc3)cccc2C1=O	27.9[16.7 µM]	4.6	10.7	-5.6	111.4*
Cc1ccc(S(=O)(=O)Nc2ccc3cn[nH]c3c2)cc1C	72.2	0.8	-0.1	-12.8	0.7
Cc1ccsc1/C=N/NC(=O)c1cccc(S(=O)(=O)Nc2ccccc2Cl)c1	·	-4.0	·	·	·
C[C@@H]1CCCCO[C@@H](CN(C)C(=O)Cc2ccccc2)[C@@H](C)CN([C@H](C)CO)C(=O)c2cc(NC(=O)CCC(F)(F)F)ccc2O1	8.9[16.7 µM]	-4.3	·	3.7	-3.4
COc1ccccc1CNc1cncnc1	·	0.8	-0.1	-22.9*	1.3
O=C(c1cccc(F)c1)N1C[C@@H]2[C@H](c3ccccc31)[C@H](CO)N2C(=O)C1CC1	0.0[16.7 µM]	31.6*	0.0	2.1	-3.9
CC(C)Cc1ccc(C(C)C(N)=NCCc2ccccc2)cc1 (centres undefined)	6.0	33.4*	0.3	-57.2	0.6
COCC(=O)Nc1ccc2c(c1)C(=O)N(C)C[C@@H](OC)[C@@H](C)CN(C(=O)Cc1cccnc1)[C@@H](C)CO2	·	-0.9	0.0	2.8	-4.0
COc1ccccc1/C=N/NC(=S)NCc1ccco1	-0.7	-5.7	0.5	-10.8	89.3*
O=C(c1ccc(Oc2cc(Cl)cc(Cl)c2)o1)N1CCCCC1	-2.1	0.7	0.7	-48.7*	0.7
Cn1nc(C(=O)NC2CCCCC2)c2c1-c1ccccc1SC2	-0.2	4.4	0.0	1.0	1.6
COc1cccc(NC(=O)N[C@H]2C=C[C@H](CC(=O)NCc3ccccn3)O[C@H]2CO)c1	·	29.1*	0.8	2.7	·
COc1ccc(-c2cnc3c(c2)C(=O)N([C@@H](C)CO)C[C@H](C)[C@@H](CN(C)Cc2ccccc2)O3)cc1	-8.4[16.7 µM]	47.8*	0.3	-1.6	-4.2
O=C(NC1CCC1)[C@@H]1[C@@H](CO)[C@@H]2Cn3c(ccc(-c4ccccc4)c3=O)[C@@H]2N1CC1CC1	·	-7.9	0.1	-6.5	·
C[C@@H]1CCCCO[C@H](CN(C)Cc2ccccc2)[C@@H](C)CN([C@H](C)CO)C(=O)c2cc(NC(=O)Nc3ccc(F)cc3)ccc2O1	0.6[16.7 µM]	-5.1	0.1	-0.4	4.0
Cc1nn(C)cc1CN(C)C(=O)c1ccc(OC2CCN(Cc3ccccn3)CC2)cc1	-0.1	-0.4	·	0.5	0.6
Cc1ccc(/C=N/Nc2ncc(Cl)cc2Cl)s1	·	1.3	·	-22.0*	·
O=C(Cc1cccnc1)N[C@H]1CC[C@@H](CCn2cc(Cc3ccccc3)nn2)O[C@@H]1CO	·	4.6	0.0	2.5	0.8
C[C@@H]1CN([C@@H](C)CO)C(=O)c2cccc(NC(=O)CCCCCC(=O)Nc3ccccc3N)c2O[C@H]1CN(C)CC1CCCCC1	·	4.9	6.5	-10.8	·
COCC(=O)Nc1ccc2c(c1)OC[C@@H](C)N(C(=O)Cc1cccnc1)C[C@H](C)[C@@H](OC)CN(C)C2=O	·	49.0*	0.2	1.9	91.8*
NS(=O)(=O)c1ccc(CCNC(=O)C2CCCN2C(=O)c2cccs2)cc1 (centres undefined)	-7.0	94.7*	-0.2	5.6	-1.2
C[C@H](CO)N1C[C@H](C)[C@@H](CN(C)S(C)(=O)=O)Oc2cc(C3=CCCC3)ccc2S1(=O)=O	-0.7[16.7 µM]	·	0.4	-1.0	·
O=C(N[C@@H](Cc1cccnc1)C(=O)N1CCC[C@H]1C(=O)NCCc1ccccc1Cl)c1ccccc1	·	1.2	-0.2	-14.1	·

Source: PubChem BioAssay
